This is a sample that favours compounds with a hit; in the whole collection about 2% have one here.
TCR CD3 inh = inhibitors of human TCR-CD3 interaction, primary screen, biochemical, fluorescence, TAMRA-labeled TCR probe; inhibition, % at 9.4 µM; 0.37% of 360,000 active; AID 651800, 2012;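 note: recombinant mutant TCR 2C K166C tagged with TAMRA read by polarization; 0% = receptor in buffer alone and 100% = receptor with positive control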
SIAE inh = human SIAE inhibitors, primary screen, biochemical, fluorescence polarization, FP-Rh probe, 1536-well HTS; Sialate O-acetylesterase (Homo sapiens), Q9HAT2; SIAE FP-Rh probe binding; inhibition, % at 9.66 µM; 0.69% of 370,000 active;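 active = inhibition above a cutoff: mean of compounds within the control limits plus 3 SD of those, cut at about 17% in these data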;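 note: 0% = plate median of compound wells and 100% = probe without SIAE protein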
HTRA1 inh = HTRA1 serine protease inhibitors, primary screen, biochemical, fluorescence polarization, HTS. 0.5% of 340,000 active. AID 504803, 2011. recombinant HTRA1, FP-rhodamine activity-based probe. inhibition, % at 5.96 µM. Q92743; in the data active = inhibition above about 36%;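 note: 0% = enzyme with DMSO and 100% = wells lacking enzyme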
PAD4 FP inh = human PAD4 inhibitors, primary screen, biochemical, fluorescence polarization, 1536-well format; Protein-arginine deiminase type-4 (Homo sapiens), Q9UM07; recombinant PAD4, RCA probe fluorescence polarization; inhibition, % at 6.36 µM; 0.41% of 330,000 active; AID 485272, 2010;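 active = percent inhibition above a cutoff equal to the mean of all tested compounds plus 3 SD, cut at about 15% in these data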;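 note: 0% = PAD4 with RCA probe and DMSO and 100% = probe without PAD4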
TDP2 inh = human TDP2 enzyme inhibitors, primary screen, biochemical, epi absorbance, recombinant enzyme; Tyrosyl-DNA phosphodiesterase 2 (Homo sapiens), O95551; 0.34% of 370,000 active; inhibition, % at 12.8 µM; T5PNP hydrolysis, p-nitrophenol absorbance 415 nm; AID 720702, 2013;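 active = inhibition above the mean of all tested compounds plus 3 SD, set per campaign, cut at about 25% in these data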;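 note: 0% = DMSO with enzyme and 100% = buffer with substrate but no TDP2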
Target sequence (O95551 whole entry, looked up): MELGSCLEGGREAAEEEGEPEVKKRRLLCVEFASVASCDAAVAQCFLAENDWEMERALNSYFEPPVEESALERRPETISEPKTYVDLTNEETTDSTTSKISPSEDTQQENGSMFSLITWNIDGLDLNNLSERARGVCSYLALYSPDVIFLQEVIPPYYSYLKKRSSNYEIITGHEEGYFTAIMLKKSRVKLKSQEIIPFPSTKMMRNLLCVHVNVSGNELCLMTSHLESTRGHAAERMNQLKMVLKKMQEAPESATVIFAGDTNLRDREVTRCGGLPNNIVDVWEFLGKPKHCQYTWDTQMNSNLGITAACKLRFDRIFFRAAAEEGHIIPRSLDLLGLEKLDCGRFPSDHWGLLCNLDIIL
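Read-out basis: percent inhibition. System: recombinant human TDP2. Buffer or medium: Mg2+-containing Tris-HCl buffer, pH 7.5. Repeats: single replicate. Timing: reaction 2 h, 37 °C. Benchmarks: high control without enzyme, low control DMSO plus TDP2. Probe or stimulus: 5 mM T5PNP. Doses: 12.8 µM only. Measured by: epi absorbance of p-nitrophenol freed from T5PNP by hydrolysis.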
ABHD4 inh = ABHD4 inhibitors, primary screen, biochemical, fluorescence polarization, mouse | (Lyso)-N-acylphosphatidylethanolamine lipase (Mus musculus), Q8VD66 | purified mABHD4, FP-Rh probe fluorescence polarization | inhibition, % at 8.92 µM | 0.54% of 370,000 active;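 active = inhibition exceeding the mean over every tested compound plus 3 SD, cut at about 30% in these data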;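 note: 0% = plate median of compound wells and 100% = S159A mutant with DMSO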
Target sequence (Q8VD66 whole entry, looked up): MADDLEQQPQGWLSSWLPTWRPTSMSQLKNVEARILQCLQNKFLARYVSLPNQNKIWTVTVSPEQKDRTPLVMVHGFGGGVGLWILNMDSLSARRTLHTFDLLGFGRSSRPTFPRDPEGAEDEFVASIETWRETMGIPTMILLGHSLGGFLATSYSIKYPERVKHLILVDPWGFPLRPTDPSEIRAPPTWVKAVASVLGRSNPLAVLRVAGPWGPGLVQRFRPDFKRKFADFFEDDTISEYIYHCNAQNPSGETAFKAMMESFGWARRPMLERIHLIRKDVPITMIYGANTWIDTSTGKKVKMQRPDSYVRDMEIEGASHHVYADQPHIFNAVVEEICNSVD
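Test system: mABHD4 protein; Read-out basis: % inhibition; Incubation: 45 min + 60 min at 25 °C; Repeats: single replicate; Technique: fluorescence polarization with parallel and perpendicular emission, 525/598 nm; Compound: 8.92 µM, single dose; Benchmarks: full inhibition S159A mutant plus DMSO, zero as sample-well median.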
BSA probe FL = compounds interfering with TAMRA-BSA probe, counter-screen for TCR-CD3 interaction inhibitor project, biochemical, fluorescence, TAMRA-labeled BSA. AID 652035, 2013. inhibition, % at 9.4 µM. shares compounds with TCR CD3 inh. TAMRA-labeled BSA probe fluorescence counterscreen. 10% of 1,200 active; in the data active = inhibition above about 23%;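 note: 0% = buffer low control and 100% = reference high control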
TCR-CD3 inh conf = TCR-CD3 interaction inhibitors, retest, confirmation, biochemical, fluorescence, TAMRA-labeled TCR probe; TAMRA-labeled TCR probe fluorescence binding assay; inhibition, % at 9.4 µM; 48% of 1,200 active; shares compounds with TCR CD3 inh
* = called active by the depositor; · = no result shown. Cut-off read from the data, not from the text of the source, unless noted: active = inhibition above about 19%; inactive = the rest.

SMILES | TCR CD3 inh | SIAE inh | HTRA1 inh | PAD4 FP inh | TDP2 inh | ABHD4 inh | BSA probe FL | TCR-CD3 inh conf
COCCNc1oc(-c2ccc(Cl)cc2)nc1C#N | 19.1* | -6.4 | -0.6 | · | -0.4 | 2.6 | 0.3 | -1.1
CC(C)(C)c1ccc(S(=O)(=O)N2CCCC(C(=O)NCc3ccco3)C2)cc1 (centres undefined) | · | -2.0 | · | · | -5.1 | 2.2 | · | ·
Cn1cccc1CC(=O)NNC(=S)NC(=O)c1ccccc1Br | 28.0* | 3.5 | 6.6 | 3.3 | 0.9 | 9.8 | -3.8 | 16.4
Cc1ccc(Nc2c([N+](=O)[O-])ccc3nonc23)c(C)c1 | -5.2 | 11.9 | -6.5 | -3.6 | 5.9 | -0.5 | · | ·
O=C(C(=O)N1CCC(c2ccccc2)CC1)c1ccc(F)c(F)c1 | 23.7* | -1.1 | · | · | -0.8 | -12.4 | 3.4 | -0.1
CCN(c1ccccc1)S(=O)(=O)c1cc(NC(=O)CSc2n[nH]c(=O)[nH]c2=O)ccc1Cl | 65.8* | -48.9 | -53.6 | 2.1 | -7.0 | -84.7 | 23.1* | 55.7*
COc1ccccc1OCc1ccc(C(=O)Nc2ccncc2)o1 | 31.6* | -5.3 | -3.7 | 0.7 | 4.4 | -3.9 | 2.9 | 0.8
CCCS(=O)(=O)N1CCCC(C(=O)NCCCN(C)Cc2ccccc2)C1 (centres undefined) | -9.3 | 4.0 | 5.7 | 1.1 | -15.2 | -7.1 | · | ·
COc1ccc2sc(-c3ccc(N(C)C)cc3)c(C#CC(C)(C)O)c2c1 | 2.8 | -3.4 | 0.4 | 2.3 | -7.0 | 6.0 | · | ·
NC(=O)c1sc2nc(-c3ccco3)ccc2c1N | 20.3* | -0.1 | 8.5 | -7.7 | 6.7 | 24.6 | -5.7 | 2.3
Cc1nc2ccccc2c(=O)n1/N=C/c1c(O)ccc2ccccc12 | 23.6* | 4.4 | 5.3 | -6.4 | 13.8 | 4.5 | -8.8 | 7.9
Cc1ccc(S(=O)(=O)N2CCN(CC(=O)NC(=O)NCc3ccco3)CC2)cc1C | -1.0 | 6.1 | -1.2 | 1.6 | 12.3 | -2.4 | · | ·
CC(=O)c1ccc(NC(=O)c2cc(Cl)nc3ccccc23)cc1 | 62.0* | -2.8 | -19.6 | -2.7 | 3.4 | -12.4 | -1.5 | -0.8
CCO[C@H]1OC(C(=O)NC2CC2)=C[C@@H](c2ccccc2)[C@@H]1CCCO | 0.9 | -0.1 | -3.9 | 4.0 | -4.7 | 0.5 | · | ·
Cc1cc2ccccc2c(=O)n1CC(=O)Nc1ccc2c(c1)OCO2 | -2.5 | 8.7 | -3.3 | 9.0 | 2.2 | 1.0 | · | ·
C#CCN1c2ccccc2Sc2cccnc21 | 47.5* | 7.6 | 7.3 | 1.5 | 6.9 | 5.4 | 2.2 | 2.0
Cc1ccc(C(=O)NNC(=O)c2ccc(S(=O)(=O)N3CCCCC3)cc2)cc1 | 2.1 | -1.2 | -1.8 | 0.9 | -10.6 | -15.4 | · | ·
COc1ccc(/C=N/NC(=O)C(=O)/C=C2\NC3(CCCC3)Cc3ccccc32)cc1 | -1.6 | -19.3 | -78.3 | -1.4 | -5.2 | -22.9 | · | ·
COc1ccccc1OCC(=O)N/N=C/c1c(O)ccc2ccccc12 | 19.6* | 4.7 | 4.2 | 3.6 | -7.6 | 21.1 | -9.1 | 18.5
CC(=O)N1CCN(c2ccc(NC(=O)c3ccc4c(c3)OCO4)cc2)CC1 | -1.4 | 16.3 | 4.2 | -4.0 | 4.2 | 3.9 | · | ·
CN1OC[C@@H]2CN(Cc3ccccc3)[C@H](c3cccc(-c4ccc(C#N)cc4)c3)C[C@@H]21 | 24.0* | -2.6 | -37.5 | · | -2.5 | 3.4 | 1.3 | 5.0
COc1cc([N+](=O)[O-])cc(/C=N/NC(=O)c2cccnc2)c1O | 32.0* | 5.2 | 6.2 | -2.9 | -2.6 | 20.8 | -11.0 | 19.4*
COc1ccc(NC(=O)N2CCCC2C(=O)NCCc2ccccc2)cc1 (centres undefined) | -3.4 | -1.3 | 3.7 | · | 4.1 | 0.2 | · | ·
Nc1[nH]n(-c2ccccc2)c(=O)c1N=Nc1ccccc1 | 3.3 | 10.6 | 25.1 | 6.7 | -0.2 | 26.3 | · | ·
CC1=NN(C(=O)c2ccccc2Br)C(O)(c2ccc(Cl)cc2)C1 (centres undefined) | 27.6* | -7.9 | 23.3 | · | -11.5 | 1.8 | -6.5 | 13.2
SMILES | TCR CD3 inh | SIAE inh | HTRA1 inh | PAD4 FP inh | TDP2 inh | ABHD4 inh | BSA probe FL | TCR-CD3 inh conf
COc1ccc(S(=O)(=O)N2CCOCC2)cc1NC(=O)CN1C(=O)NC2(CCC(C)CC2)C1=O (centres undefined) | 0.6 | 3.3 | -0.6 | · | 4.7 | -2.5 | · | ·
Cc1nc(NC(=O)CN2CC(C)OC(C)C2)sc1C(=O)N(C)C (centres undefined) | -2.1 | 2.2 | 0.8 | -1.7 | -12.0 | -0.8 | · | ·
CCC(NC(=O)c1ccc2c(c1)c(C)c(C)n2Cc1ccc(Cl)cc1)c1ccccc1 (centres undefined) | · | -4.5 | · | · | 3.7 | -16.3 | · | ·
CCOc1ccc(S(=O)(=O)NCCC(=O)NCCCSc2ccccc2)cc1 | 43.2* | 0.6 | -11.8 | -4.5 | -2.6 | -2.2 | -0.7 | 1.7
CCOC(=O)C1CCCN(C(=O)c2cc(-c3ccco3)nc3ccccc23)C1 (centres undefined) | 20.5* | 8.9 | 26.0 | 0.3 | -0.4 | 11.4 | -12.0 | 15.2
Cc1cccc(NC(=S)N/N=C/c2ccc3c(c2)OCO3)c1 | -4.5 | 7.1 | -7.5 | -0.9 | 1.1 | 0.1 | · | ·
Cc1ccc(NC(=O)C(OC(=O)c2ccc(NC(N)=O)cc2)c2ccccc2)cc1Cl (centres undefined) | 45.8* | -48.8 | -96.5 | -2.5 | -9.2 | -130.5 | 17.6 | 31.7*
COc1ccccc1NC(=O)CCc1nc2sc3c(c2c(=O)[nH]1)CCCC3 | 10.2 | -19.3 | -22.7 | 1.9 | -5.0 | -4.8 | · | ·
O=S(=O)(c1ccc(NC(=S)NCCC(c2ccccc2)c2ccccc2)cc1)N1CCOCC1 | 32.8* | -230.0 | -72.8 | -10.5 | -3.2 | -100.7 | 14.1 | 17.6
OCc1nc2ccccc2n1CCc1ccccc1 | 23.2* | -7.3 | -0.5 | -2.3 | 11.8 | -1.5 | -5.7 | -3.2
CC(C)(C)N(Cc1ccccc1)C(=O)COC(=O)C1CCCCC1 | 3.5 | 2.5 | -9.5 | -3.5 | -10.7 | -1.1 | · | ·

Bioassay records: PubChem, The Scripps Research Institute Molecular Screening Center
